According to ChEMBL document CHEMBL4689842, “EUbOPEN Chemogenomics Library wave 1” (2021):

Test system: U2OS
Experiment: Multiplex assay against U2OS
Format: toxicity, cell-based
Details: human
In short: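 Values for tubulin, mitochondrial-mass and membrane-permeability phenotypes are per cents of cells with healthy nuclei. These cells were identified by CellPathfinder machine-learning gating of live cells that had been stained at seeding with Hoechst33342, BioTracker Green Microtubule Cytoskeleton Dye, MitoTracker Red and Annexin V Alexa Fluor 680 and imaged on a CQ1 microscope at 37°C and 5% CO2 after compound addition. The gating first set Hoechst high-intensity objects apart from normal cells, then split normal cells into healthy, pyknosed or fragmented nuclei, and pyknosed cells into mitotic or apoptotic.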

[1] = 12 h, 1 µM, compound concentration 1 uM, replicate 1
[2] = 12 h, 1 µM, compound concentration 1 uM, replicate 2
[3] = 12 h, 10 µM, compound concentration 10 uM, replicate 1
[4] = 12 h, 10 µM, compound concentration 10 uM, replicate 2
[5] = 24 h, 1 µM, compound concentration 1 uM, replicate 1
[6] = 24 h, 1 µM, compound concentration 1 uM, replicate 2
[7] = 24 h, 10 µM, compound concentration 10 uM, replicate 1
[8] = 24 h, 10 µM, compound concentration 10 uM, replicate 2
[9] = 48 h, 1 µM, compound concentration 1 uM, replicate 1
[10] = 48 h, 1 µM, compound concentration 1 uM, replicate 2
[11] = 48 h, 10 µM, compound concentration 10 uM, replicate 1
[12] = 48 h, 10 µM, compound concentration 10 uM, replicate 2

CC[C@H](C)C(=O)O[C@H]1C[C@@H](C)C=C2C=C[C@H](C)[C@H](CC[C@@H]3C[C@@H](O)CC(=O)O3)[C@H]21 [LOVASTATIN]
Population Apoptotic (%) [1]: 21%
Population Fragmented Nuclei (%) [1]: 13%
Population Healthy Nuclei (%) [1]: 76%
Population Hoechst High Intensity Objects (%) [1]: 12%
Population Membrane Permeable-Phenotype (%) [1]: 7%
Population Mitochondria Different-Phenotype (%) [1]: 5%
Population Mitotic Cells (%) [1]: 78%
Population Normal (%) [1]: 87%
Population Pyknosed Nuclei (%) [1]: 9%
Population Tubulin-Different-Phenotype (%) [1]: 13%
Total Cell Count [1]: 140
Population Apoptotic (%) [2]: 25%
Population Fragmented Nuclei (%) [2]: 22%
Population Healthy Nuclei (%) [2]: 68%
Population Hoechst High Intensity Objects (%) [2]: 11%
Population Membrane Permeable-Phenotype (%) [2]: 3%
Population Mitochondria Different-Phenotype (%) [2]: 6%
Population Mitotic Cells (%) [2]: 75%
Population Normal (%) [2]: 88%
Population Pyknosed Nuclei (%) [2]: 8%
Population Tubulin-Different-Phenotype (%) [2]: 3%
Total Cell Count [2]: 87
Population Apoptotic (%) [3]: 31%
Population Fragmented Nuclei (%) [3]: 20%
Population Healthy Nuclei (%) [3]: 68%
Population Hoechst High Intensity Objects (%) [3]: 10%
Population Membrane Permeable-Phenotype (%) [3]: 9%
Population Mitochondria Different-Phenotype (%) [3]: 14%
Population Mitotic Cells (%) [3]: 68%
Population Normal (%) [3]: 89%
Population Pyknosed Nuclei (%) [3]: 11%
Population Tubulin-Different-Phenotype (%) [3]: 12%
Total Cell Count [3]: 163
Population Apoptotic (%) [4]: 100%
Population Fragmented Nuclei (%) [4]: 4%
Population Healthy Nuclei (%) [4]: 90%
Population Hoechst High Intensity Objects (%) [4]: 8%
Population Membrane Permeable-Phenotype (%) [4]: 10%
Population Mitochondria Different-Phenotype (%) [4]: 12%
Population Mitotic Cells (%) [4]: 0%
Population Normal (%) [4]: 91%
Population Pyknosed Nuclei (%) [4]: 4%
Population Tubulin-Different-Phenotype (%) [4]: 20%
Total Cell Count [4]: 54
Population Apoptotic (%) [5]: 18%
Population Fragmented Nuclei (%) [5]: 6%
Population Healthy Nuclei (%) [5]: 84%
Population Hoechst High Intensity Objects (%) [5]: 7%
Population Membrane Permeable-Phenotype (%) [5]: 6%
Population Mitochondria Different-Phenotype (%) [5]: 8%
Population Mitotic Cells (%) [5]: 81%
Population Normal (%) [5]: 92%
Population Pyknosed Nuclei (%) [5]: 8%
Population Tubulin-Different-Phenotype (%) [5]: 14%
Total Cell Count [5]: 144
Population Apoptotic (%) [6]: 40%
Population Fragmented Nuclei (%) [6]: 22%
Population Healthy Nuclei (%) [6]: 70%
Population Hoechst High Intensity Objects (%) [6]: 9%
Population Membrane Permeable-Phenotype (%) [6]: 0%
Population Mitochondria Different-Phenotype (%) [6]: 4%
Population Mitotic Cells (%) [6]: 60%
Population Normal (%) [6]: 90%
Population Pyknosed Nuclei (%) [6]: 7%
Population Tubulin-Different-Phenotype (%) [6]: 4%
Total Cell Count [6]: 93
Population Apoptotic (%) [7]: 25%
Population Fragmented Nuclei (%) [7]: 13%
Population Healthy Nuclei (%) [7]: 76%
Population Hoechst High Intensity Objects (%) [7]: 6%
Population Membrane Permeable-Phenotype (%) [7]: 8%
Population Mitochondria Different-Phenotype (%) [7]: 7%
Population Mitotic Cells (%) [7]: 75%
Population Normal (%) [7]: 93%
Population Pyknosed Nuclei (%) [7]: 9%
Population Tubulin-Different-Phenotype (%) [7]: 9%
Total Cell Count [7]: 204
Population Apoptotic (%) [8]: 28%
Population Fragmented Nuclei (%) [8]: 8%
Population Healthy Nuclei (%) [8]: 79%
Population Hoechst High Intensity Objects (%) [8]: 7%
Population Mitochondria Different-Phenotype (%) [8]: 4%
Population Mitotic Cells (%) [8]: 71%
Population Normal (%) [8]: 92%
Population Pyknosed Nuclei (%) [8]: 11%
Population Tubulin-Different-Phenotype (%) [8]: 23%
Total Cell Count [8]: 74
Population Apoptotic (%) [9]: 41%
Population Fragmented Nuclei (%) [9]: 4%
Population Healthy Nuclei (%) [9]: 89%
Population Hoechst High Intensity Objects (%) [9]: 3%
Population Membrane Permeable-Phenotype (%) [9]: 4%
Population Mitochondria Different-Phenotype (%) [9]: 8%
Population Mitotic Cells (%) [9]: 58%
Population Normal (%) [9]: 96%
Population Pyknosed Nuclei (%) [9]: 5%
Population Tubulin-Different-Phenotype (%) [9]: 11%
Total Cell Count [9]: 129
Population Apoptotic (%) [10]: 0%
Population Fragmented Nuclei (%) [10]: 10%
Population Healthy Nuclei (%) [10]: 87%
Population Hoechst High Intensity Objects (%) [10]: 7%
Population Membrane Permeable-Phenotype (%) [10]: 1%
Population Mitochondria Different-Phenotype (%) [10]: 5%
Population Mitotic Cells (%) [10]: 100%
Population Normal (%) [10]: 92%
Population Pyknosed Nuclei (%) [10]: 2%
Population Tubulin-Different-Phenotype (%) [10]: 7%
Total Cell Count [10]: 89
Population Apoptotic (%) [11]: 40%
Population Fragmented Nuclei (%) [11]: 12%
Population Healthy Nuclei (%) [11]: 78%
Population Hoechst High Intensity Objects (%) [11]: 4%
Population Membrane Permeable-Phenotype (%) [11]: 3%
Population Mitochondria Different-Phenotype (%) [11]: 5%
Population Mitotic Cells (%) [11]: 60%
Population Normal (%) [11]: 95%
Population Pyknosed Nuclei (%) [11]: 8%
Population Tubulin-Different-Phenotype (%) [11]: 4%
Total Cell Count [11]: 300
Population Apoptotic (%) [12]: 33%
Population Fragmented Nuclei (%) [12]: 3%
Population Healthy Nuclei (%) [12]: 89%
Population Hoechst High Intensity Objects (%) [12]: 7%
Population Membrane Permeable-Phenotype (%) [12]: 6%
Population Mitochondria Different-Phenotype (%) [12]: 6%
Population Mitotic Cells (%) [12]: 66%
Population Normal (%) [12]: 92%
Population Pyknosed Nuclei (%) [12]: 7%
Population Tubulin-Different-Phenotype (%) [12]: 21%
Total Cell Count [12]: 96
